As a reminder, the Ki is the equilibrium dissociation constant of an inhibitor or competing ligand from its target. Higher therefore signals lower affinity. By IC50 is commonly meant the point on the concentration scale where inhibition reaches its midpoint.

Here are results for eleven molecules from publication PMC5647227 (ACS chemical neuroscience, 2017).

Entries after “also recorded” stand apart in the source; their conditions may differ.

Assay [1] deals with DOP receptor (Rattus norvegicus, UniProt P33533). Put plainly: Opioid receptor binding, [3H]DSLET displacement from rat brain membranes.
DOP receptor (Rattus norvegicus, UniProt P33533), sequence (P33533 whole entry): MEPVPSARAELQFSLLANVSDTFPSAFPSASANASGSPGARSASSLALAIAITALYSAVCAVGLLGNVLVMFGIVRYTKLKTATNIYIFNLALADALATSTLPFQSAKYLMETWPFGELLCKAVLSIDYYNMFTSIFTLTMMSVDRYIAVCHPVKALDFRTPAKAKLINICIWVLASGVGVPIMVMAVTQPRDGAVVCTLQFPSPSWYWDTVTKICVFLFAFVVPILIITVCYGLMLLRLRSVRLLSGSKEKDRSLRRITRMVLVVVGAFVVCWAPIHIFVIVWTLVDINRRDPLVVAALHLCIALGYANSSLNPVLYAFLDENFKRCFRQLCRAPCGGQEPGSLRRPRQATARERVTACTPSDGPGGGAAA
Assay [2] addresses T1, hNK1 receptors (Homo sapiens, UniProt P25103). Put plainly: [3H]Substance-P competition binding assay, hNK1-CHO membranes.
Assay [3] deals with MOP receptor (Rattus norvegicus, UniProt P33535). Put plainly: Opioid receptor binding, [3H]DAMGO displacement from rat brain membranes.
MOP receptor (Rattus norvegicus, UniProt P33535), sequence (P33535 whole entry): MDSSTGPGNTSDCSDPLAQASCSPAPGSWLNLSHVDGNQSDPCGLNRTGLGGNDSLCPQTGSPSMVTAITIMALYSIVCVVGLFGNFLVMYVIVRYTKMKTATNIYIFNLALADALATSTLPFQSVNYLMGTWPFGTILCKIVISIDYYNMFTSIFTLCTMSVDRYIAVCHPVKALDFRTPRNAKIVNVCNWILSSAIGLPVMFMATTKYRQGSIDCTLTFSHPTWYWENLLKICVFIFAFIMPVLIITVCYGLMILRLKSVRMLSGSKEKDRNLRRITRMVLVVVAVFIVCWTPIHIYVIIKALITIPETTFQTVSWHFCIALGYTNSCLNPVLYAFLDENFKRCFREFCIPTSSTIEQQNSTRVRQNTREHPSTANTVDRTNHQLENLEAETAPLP
The target in assay [4] is T1, hNK1 receptors. Put plainly: Functional NK1 receptor assay. The assay is classed as cell-based.
In assay [5] the target is DOP receptor (Mus musculus, UniProt P32300). Put plainly: Mouse vas deferens. Type of assay: biochemical.
DOP receptor (Mus musculus, UniProt P32300), sequence (P32300 whole entry): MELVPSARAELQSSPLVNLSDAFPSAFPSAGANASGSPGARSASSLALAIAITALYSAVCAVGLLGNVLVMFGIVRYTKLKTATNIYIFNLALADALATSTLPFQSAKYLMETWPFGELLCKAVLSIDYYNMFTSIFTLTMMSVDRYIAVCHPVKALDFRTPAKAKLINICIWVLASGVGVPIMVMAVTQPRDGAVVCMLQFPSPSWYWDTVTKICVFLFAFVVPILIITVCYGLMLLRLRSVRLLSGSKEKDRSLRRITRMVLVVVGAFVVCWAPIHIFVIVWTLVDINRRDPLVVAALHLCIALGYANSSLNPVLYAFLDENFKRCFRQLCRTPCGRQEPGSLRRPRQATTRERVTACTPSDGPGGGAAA
The target of assay [6] is MOP receptor (Cavia porcellus, UniProt A0ACM8Q262). Put plainly: Guinea pig ileum. Type of assay: biochemical. As to conditions: read-out: GPI IC50; representative of MOP receptor activation.
MOP receptor (Cavia porcellus, UniProt A0ACM8Q262), sequence (A0ACM8Q262 1-400): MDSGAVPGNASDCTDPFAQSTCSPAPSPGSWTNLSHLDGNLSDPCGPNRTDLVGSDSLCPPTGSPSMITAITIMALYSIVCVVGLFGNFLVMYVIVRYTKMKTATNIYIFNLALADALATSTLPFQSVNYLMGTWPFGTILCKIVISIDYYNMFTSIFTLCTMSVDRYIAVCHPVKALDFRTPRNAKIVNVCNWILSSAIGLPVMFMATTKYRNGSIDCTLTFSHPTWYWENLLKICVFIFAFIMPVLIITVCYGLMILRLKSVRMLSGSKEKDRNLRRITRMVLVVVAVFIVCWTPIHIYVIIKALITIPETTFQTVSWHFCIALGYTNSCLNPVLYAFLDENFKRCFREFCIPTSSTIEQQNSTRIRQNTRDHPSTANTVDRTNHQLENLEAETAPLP
The test system of the next assay is naive mice. Put plainly: Tail-flick test, acute pain after i.t. administration. Type of assay: in vivo, mouse. As to conditions: for analgesic effect in acute pain model: dose of 1 μg; for duration of analgesic effect, tail-flick: 0.1 nmol. On the technique in general: In hot-plate and tail-flick tests a longer latency is read as antinociception.
The test system of assay [7] is CCI-exposed mice. Put plainly: Von Frey test, tactile hypersensitivity in neuropathic pain model. Type of assay: in vivo, mouse. Conditions: i.t.; for duration of effect, von Frey test: moderate dose ca. 1 nmol (1 μg). The method in brief: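 CCI mice, unanesthetized, received test compound in water for injections intrathecally by lumbar puncture between L5 and L6, in a 5 μL volume. Doses ranged from about 0.1 to 10 nmol/animal. Calibrated nylon monofilaments (0.6–6 g, 6 g cutoff) were applied in serial increments to the hind-paw plantar surface until paw withdrawal, shaking or licking. Testing was done at 30, 90 and 180 min after dosing. Effect was expressed as % MPE.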

For assay [8], the system named is CCI-exposed mice. Put plainly: Neuropathic pain model, von Frey and cold plate tests taken together. Type of assay: in vivo, mouse. As to conditions: i.t.; for relative analgesic efficacy among hybrids in neuropathic pain model: von Frey and cold plate tests. The gist of the method:
(§1)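 CCI mice, unanesthetized, received test compound in water for injections intrathecally by lumbar puncture between L5 and L6, in a 5 μL volume. Doses ranged from about 0.1 to 10 nmol/animal. The cold plate was held at 2 °C and latency to hind-paw lift was timed, with a 30 s cutoff. Testing was done at 30, 90 and 180 min after dosing. Effect was expressed as % MPE.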

In assay [9] the test system is CCI-exposed mice. Put plainly: Cold plate test, thermal hypersensitivity in neuropathic pain model. The assay is classed as in vivo, mouse. As to conditions: i.t. The gist of the method: as §1

T1 sequence (P25103 whole entry): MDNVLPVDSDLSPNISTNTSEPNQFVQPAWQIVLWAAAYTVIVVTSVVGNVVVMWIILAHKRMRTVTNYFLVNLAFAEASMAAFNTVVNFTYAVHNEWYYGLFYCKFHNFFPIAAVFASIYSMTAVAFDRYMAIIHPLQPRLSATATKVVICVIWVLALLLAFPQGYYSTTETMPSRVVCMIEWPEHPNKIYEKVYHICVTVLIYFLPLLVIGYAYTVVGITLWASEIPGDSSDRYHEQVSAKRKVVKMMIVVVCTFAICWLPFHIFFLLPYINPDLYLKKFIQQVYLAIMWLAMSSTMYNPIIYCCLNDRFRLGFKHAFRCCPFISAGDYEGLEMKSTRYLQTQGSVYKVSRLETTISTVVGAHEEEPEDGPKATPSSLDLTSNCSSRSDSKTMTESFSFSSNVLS

On to `Cc1cc(O)cc(C)c1C[C@H](N)C(=O)N[C@H](CCCNC(=N)N)C(=O)N[C@H]1Cc2ccccc2CN(CCC(=O)N(Cc2cc(C(F)(F)F)cc(C(F)(F)F)c2)C2CC2)C1=O` [Compound 6, H-Dmt-D-Arg-Aba-β-Ala-NcPr-3′,5′-(CF3)2-Bn], for which the Ki at DOP receptor [1] was determined as 190 nM; on hNK1 receptors [2], 735 nM; at MOP receptor [3], 47 nM. At hNK1 receptors [4], the Kb is 4370 nM. Moreover, the results for the IC50 at DOP receptor [5] and on MOP receptor [6] were 16 nM and 18 nM, respectively.

As to `Cc1cc(O)cc(C)c1C[C@H](N)C(=O)N[C@H](CCCNC(=N)N)C(=O)N[C@H]1Cc2ccccc2CN(CCC(=O)N2Cc3ccccc3C2)C1=O` [Compound 9, H-Dmt-D-Arg-Aba-β-Ala-isoindoline], the Ki on DOP receptor [1] was 16 nM; on hNK1 receptors [2], more than 10000 nM; on MOP receptor [3], 0.2 nM. The 50% inhibitory concentration (IC50) amounted to 2.1 nM at DOP receptor [5] and 5 nM at MOP receptor [6].

With H-Dmt-D-Arg-Aba-Gly-NH2 [Compound 1], the “lowest dose raising latency of response to thermal stimuli, tail-flick” value in the assay on naive mice was found to be 0.0013 nmol. The “analgesic effect in acute pain model” value in the assay on naive mice is listed as approximately 100 % MPE; in the assay with naive mice (at 180 min after administration), more than 80 % MPE. In the assay with naive mice (highest dose tested 1.3 nmol, lasting up to 180 min), the “analgesic effect, tail-flick” value was approximately 100 % MPE. In addition, the “lowest efficacious dose in acute pain model” value in the assay on naive mice (p < 0.05 vs vehicle) worked out at 0.001 nmol/5 μL/animal. Further, the “analgesic effect, von Frey test” value with CCI-exposed mice [7] (at 30 min) is on record as “ca. 40 % MPE”; with CCI-exposed mice [7] (maximum over doses) it was not above 40 % MPE.

With “H-Dmt-D-Arg-Aba-Gly-NMe-3′,5′-(CF3)2-Bn [Compound 3, reference compound]”, in the assay with CCI-exposed mice [8] (test not specified or both tests), the “response latency / alleviation of hypersensitivity in neuropathic pain model” value was “ca. 60 % MPE”. In addition, the “tail-flick effect compared with parent compound” value with naive mice is “weaker than its parent compound”.

Turning to `Cc1cc(O)cc(C)c1C[C@H](N)C(=O)N[C@H](CCCNC(=N)N)C(=O)N[C@H]1Cc2ccccc2CN(CC(=O)N2Cc3ccccc3C2)C1=O` [Compound 10, H-Dmt-D-Arg-Aba-Gly-isoindoline], the inhibition constant (Ki) is 81 nM on DOP receptor [1], 3500 nM at hNK1 receptors [2] and 0.06 nM at MOP receptor [3]. This molecule had a Kb at hNK1 receptors [4] of 692000 nM. In addition, the IC50 is 8 nM at DOP receptor [5] and 7.3 nM at MOP receptor [6].

Regarding `Cc1cc(O)cc(C)c1C[C@H](N)C(=O)N[C@H](CCCNC(=N)N)C(=O)N[C@H]1Cc2ccccc2CN(CCC(=O)N(C)Cc2ccc3ccccc3c2)C1=O` [Compound 12, H-Dmt-D-Arg-Aba-β-Ala-NMe-2′-methylenenaphthyl], the inhibition constant (Ki) stood at 44 nM at DOP receptor [1], 612 nM at hNK1 receptors [2] and 0.4 nM at MOP receptor [3]. The molecule further had a Kb at hNK1 receptors [4] of 97.7 nM. In the assay with CCI-exposed mice [8], the “relative analgesic efficacy among hybrids in neuropathic pain model” value is on record as “weaker in both tests”. Also, the “duration of analgesic effect, tail-flick” value in the assay on naive mice was “up to 180 min after administration”. Further, the “analgesic effect, tail-flick” value in the assay with naive mice (doses raised up to ca. 10 nmol) is 60–70 % MPE. The values for the IC50 at DOP receptor [5] and at MOP receptor [6] were 4 nM and 9 nM, respectively. Moreover, the “duration of effect, von Frey test” value with CCI-exposed mice [7] is reported as “not observable 180 min after administration”.

For the molecule `Cc1cc(O)cc(C)c1C[C@H](N)C(=O)N[C@H](CCCNC(=N)N)C(=O)N[C@H]1Cc2ccccc2CN(CC(=O)N(C)Cc2ccc3ccccc3c2)C1=O` [Compound 13, H-Dmt-D-Arg-Aba-Gly-NMe-2′-methylenenaphthyl], the inhibitory constant (Ki) turned out to be 228 nM at DOP receptor [1], 709 nM on hNK1 receptors [2] and 2.8 nM at MOP receptor [3]. The “influence on response, cold plate test” value in the assay with CCI-exposed mice [9] (0.1 nmol) is “did not significantly influence the response”. Besides, the “effect at 180 min, cold plate test” value with CCI-exposed mice [9] (highest dose 10 nmol) was “provided an effect at 180 min after administration”. For the same molecule, the Kb at hNK1 receptors [4] is 3630 nM. Further, the “relative analgesic efficacy among hybrids in neuropathic pain model” value in the assay on CCI-exposed mice [8] is reported as “most efficient analgesic in both tests”. For the same molecule, the “duration of analgesic effect, tail-flick” value in the assay with naive mice is listed as “up to 180 min after administration”. The “analgesic effect, tail-flick” value in the assay with naive mice (doses raised up to ca. 10 nmol) is reported as 60–70 % MPE. Moreover, the “effect in attenuating acute pain” value with naive mice (measured at three time points after administration) is ~ 60 % MPE. The half-maximal inhibitory concentration (IC50) at DOP receptor [5] was 10 nM; at MOP receptor [6] it was 3 nM. For the same molecule, the “response threshold, von Frey test” value in the assay on CCI-exposed mice [7] (lowest tested dose 0.1 nmol) is reported as “ca. 70 % MPE”. Besides, the “duration of effect, von Frey test” value with CCI-exposed mice [7] was “not observable 180 min after administration”.

Turning to `Cc1cc(O)cc(C)c1C[C@H](N)C(=O)N[C@H](CCCNC(=N)N)C(=O)N[C@H]1Cc2ccccc2CN(CC(=O)N(Cc2ccccc2)C2CC2)C1=O` [Compound 8, H-Dmt-D-Arg-Aba-Gly-NcPr-Bn], the inhibition constant Ki on DOP receptor [1] was 68 nM; on hNK1 receptors [2] it was 95 nM; at MOP receptor [3], 0.3 nM. Moreover, the Kb at hNK1 receptors [4] is 3160 nM. Besides, the concentration for half-maximal inhibition (IC50) stood at 11.2 nM on DOP receptor [5] and 10 nM on MOP receptor [6].

As to `Cc1cc(O)cc(C)c1C[C@H](N)C(=O)N[C@H](CCCNC(=N)N)C(=O)N[C@H]1Cc2ccccc2CN(CCC(=O)N(Cc2ccccc2)C2CC2)C1=O` [Compound 7, H-Dmt-D-Arg-Aba-β-Ala-NcPr-Bn], the inhibitory constant (Ki) is 66 nM at DOP receptor [1], 520 nM at hNK1 receptors [2] and 2.7 nM at MOP receptor [3]. Further, the Kb at hNK1 receptors [4] is 6310 nM. The figures for the IC50 against DOP receptor [5] and at MOP receptor [6] were 6.6 nM and 19 nM, respectively.

`COc1ccccc1CN(C)C(=O)CN1Cc2ccccc2C[C@H](NC(=O)[C@@H](CCCNC(=N)N)NC(=O)[C@@H](N)Cc2c(C)cc(O)cc2C)C1=O` [Compound 11, H-Dmt-D-Arg-Aba-Gly-NMe-2′-OMe-Bn]: the Ki at DOP receptor [1] was determined as 26 nM; on hNK1 receptors [2], 501 nM; on MOP receptor [3] it was 0.9 nM. The Kb at hNK1 receptors [4] is 14500 nM. Further, the IC50 at DOP receptor [5] was 2.4 nM; at MOP receptor [6], 5 nM.

H-Dmt-D-Arg-Aba-β-Ala-NH2 [Compound 2]: in the assay with CCI-exposed mice [9] (maximum over doses), the “analgesic effect, cold plate test” value is “no more than 20 % MPE”. The “analgesic effect, tail-flick” value in the assay with naive mice (highest dose tested 1 nmol) is listed as not above 80 % MPE. In addition, the “influence on response threshold, von Frey test” value in the assay on CCI-exposed mice [7] is “no influence on the response threshold; also recorded: not efficacious at all”.
